Reference: ChEMBL document CHEMBL1152344, “Anti-coxsackie virus B3 norsesquiterpenoids from the roots of Phyllanthus emblica” (J Nat Prod, 2009)
In brackets after ≈: the same amount, converted by molar mass.

Legend:
Coxsackievirus B3 = experiment: Antiviral activity against Coxsackie virus B3 […] infected in human HeLa cells assessed as reduction of virus-induced cytopathic effect by MTT assay; format: functional, organism-based, Nancy
How it was run: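 HeLa monolayers were exposed to 100 TCID₅₀ of CVB3 […] together with serial 2-fold compound dilutions below CC₅₀, in DMEM with 2% serum. Uninfected and untreated infected wells served as controls. Plates were kept at 37 °C in humidified CO₂ until virus control CPE peaked, then read by MTT. IC₅₀ is the concentration reducing CPE by 50%, as mean of three independent experiments.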

[1] = Therapeutic index, CC50 for human HeLa cells to IC50 for Coxsackie virus B3 […]; format: cell-based; conditions: read-out: Ratio CC50/IC50
How it was run: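 TI is CC₅₀ divided by IC₅₀. CC₅₀ comes from a 48 h HeLa MTT viability assay; IC₅₀ comes from an MTT-read CPE-inhibition assay with 100 TCID₅₀ CVB3 […] in HeLa cells. Both use DMEM with 2% serum at 37 °C and are means of three independent experiments.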

[2] = Cytotoxicity against human HeLa cells after 48 hrs by MTT assay; format: cell-based
How it was run: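 HeLa monolayers were treated with compound at 200–6.25 µg/mL in DMEM with 2% serum for 48 h at 37 °C. MTT (0.5 mg/mL in PBS) was added for 4 h, then DMSO for 30 min at room temperature, and OD was read at 570/630 nm. CC₅₀ was taken from the mean dose-response curve of three independent experiments.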

[3] = Enterovirus B, Nancy, HeLa, read-out: IC50

SMILES	IC50 (Coxsackievirus B3; hela)	IC50 (Coxsackievirus B3; [3]) [µg/mL]	selectivity ratio [1]	CC50 at 48 h [2] [µg/mL]
C[C@@H]1CO[C@@]2(C[C@@H]1OC(=O)c1ccccc1)O[C@@H]1C[C@@H](C(=O)OC[C@H]3O[C@@H](O[C@H]4[C@H](OC(=O)[C@H]5C[C@@H](O)[C@]6(O)C(=O)[C@]7(C[C@H](OC(=O)c8ccccc8)[C@H](C)CO7)O[C@@H]6C5)O[C@H](CO)[C@@H](O)[C@@H]4O)[C@H](O)[C@@H](O)[C@@H]3O)C[C@@H](O)[C@]1(O)C2=O [PHYLLAEMBLICIN F]	Not Active			
C[C@@H]1CO[C@@]2(C[C@@H]1OC(=O)c1ccccc1)O[C@@H]1C[C@@H](C(=O)O[C@@H]3O[C@H](CO)[C@@H](O)[C@H](O)[C@H]3O[C@@H]3O[C@H](CO)[C@@H](O)[C@H](O)[C@H]3O[C@@H]3OC[C@H](O)[C@@H](O)[C@@H]3O)C[C@@H](O)[C@]1(O)[C@H]2O [PHYLLAEMBLICIN E]	Not Active			
C[C@@H]1CO[C@@]2(C[C@@H]1OC(=O)c1ccccc1)O[C@@H]1C[C@@H](C(=O)O)C[C@@H](O)[C@]1(O)C2=O [PHYLLAEMBLIC ACID]	Not Active			
C[C@@H]1CO[C@@]2(C[C@@H]1OC(=O)c1ccccc1)O[C@@H]1C[C@@H](C(=O)O[C@@H]3O[C@H](CO)[C@@H](O)[C@H](O)[C@H]3O)C[C@@H](O)[C@]1(O)C2=O [PHYLLAEMBLICIN A]	Not Active			
NC(=O)c1ncn([C@@H]2O[C@H](CO)[C@@H](O)[C@H]2O)n1 [RIBAVIRIN]		20.3 (≈ 83.1 µM)	21	426 (≈ 1740 µM)
C[C@@H]1CO[C@@]2(C[C@@H]1OC(=O)c1ccccc1)O[C@@H]1C[C@@H](C(=O)O[C@@H]3O[C@H](CO)[C@@H](O)[C@H](O)[C@H]3O[C@@H]3O[C@H](CO)[C@@H](O)[C@H](O)[C@H]3O[C@@H]3OC[C@@H](O)[C@@H](O)[C@@H]3O)C[C@@H](O)[C@]1(O)C2=O [PHYLLAEMBLICIN C]		11 (≈ 12.5 µM)	6.2	67.7 (≈ 77.2 µM)
C[C@@H]1CO[C@@]2(C[C@@H]1OC(=O)c1ccc(O)cc1)O[C@@H]1C[C@@H](C(=O)O[C@@H]3O[C@H](CO)[C@@H](O)[C@H](O)[C@H]3O[C@@H]3O[C@H](CO)[C@@H](O)[C@H](O)[C@H]3O)C[C@@H](O)[C@]1(O)C2=O [4'-HYDROXYPHYLLAEMBLICIN B]	Not Active			
C[C@@H]1CO[C@@]2(C[C@@H]1OC(=O)c1ccccc1)O[C@@H]1C[C@@H](C(=O)O[C@@H]3O[C@H](CO)[C@@H](O)[C@H](O)[C@H]3O[C@@H]3O[C@H](CO)[C@@H](O)[C@H](O)[C@H]3O)C[C@@H](O)[C@]1(O)C2=O [PHYLLAEMBLICIN B]		7.8 (≈ 10.5 µM)	6.4	50.2 (≈ 67.4 µM)
COC(=O)[C@H]1C[C@@H](O)[C@]2(O)C(=O)[C@]3(C[C@H](OC(=O)c4ccccc4)[C@H](C)CO3)O[C@@H]2C1 [PHYLLAEMBLIC ACID METHY ESTER]		21.8 (≈ 50.2 µM)	9.8	214 (≈ 492 µM)
